According to ChEMBL document CHEMBL3734675, “Synthesis, antimycobacterial and antibacterial activity of fluoroquinolone derivatives containing an 3-alkoxyimino-4-(cyclopropylanimo)methylpyrrolidine moiety” (2015):
In brackets after ≈: the same amount, converted by molar mass.

Assays:
Assay type in all cases: functional
Pseudomonas aeruginosa [1] = test: Antibacterial activity against Pseudomonas aeruginosa 14-15 after 18 to 24 hrs by two-fold serial dilution method
In short: (§1)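 Twofold serial dilution in agar media against Gram-positive and Gram-negative strains. Plates incubated at 35 °C for 18–24 h. MIC read as the lowest compound concentration giving complete inhibition of bacterial growth.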

Klebsiella pneumoniae [2] = test: Antibacterial activity against Klebsiella pneumoniae 14-4 after 18 to 24 hrs by two-fold serial dilution method; in short: as §1
Pseudomonas aeruginosa [3] = test: Antibacterial activity against Pseudomonas aeruginosa 14-9 after 18 to 24 hrs by two-fold serial dilution method; in short: as §1
Staphylococcus aureus [4] = test: Antibacterial activity against methicillin-resistant Staphylococcus aureus 14-4 after 18 to 24 hrs by two-fold serial dilution method
In short: (§2)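 Agar media, standard twofold serial dilution. MIC is the lowest concentration giving complete inhibition of bacterial growth after incubation at 35 °C for 18–24 h. Ciprofloxacin and levofloxacin were run as comparators.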

Klebsiella pneumoniae [5] = test: Antibacterial activity against extended-spectrum beta-lactamase producing Klebsiella pneumoniae 14-18 after 18 to 24 hrs by two-fold serial dilution method; in short: as §1
Staphylococcus aureus [6] = test: Antibacterial activity against methicillin-sensitive Staphylococcus aureus 14-4 after 18 to 24 hrs by two-fold serial dilution method; in short: as §1
Klebsiella pneumoniae [7] = test: Antibacterial activity against Klebsiella pneumoniae 14-1 after 18 to 24 hrs by two-fold serial dilution method; in short: as §1
Enterococcus faecium [8] = test: Antibacterial activity against Enterococcus faecium 14-2 after 18 to 24 hrs by two-fold serial dilution method; in short: as §1
Escherichia coli [9] = test: Antibacterial activity against Escherichia coli ATCC 25922 after 18 to 24 hrs by two-fold serial dilution method; in short: as §1
Pseudomonas aeruginosa [10] = test: Antibacterial activity against Pseudomonas aeruginosa 14-16 after 18 to 24 hrs by two-fold serial dilution method; in short: as §1
[11] = tested on: Staphylococcus epidermidis; test: Antibacterial activity against methicillin-sensitive Staphylococcus epidermidis 14-2 after 18 to 24 hrs by two-fold serial dilution method; in short: as §1
[12] = tested on: Staphylococcus epidermidis; test: Antibacterial activity against methicillin-resistant Staphylococcus epidermidis 14-21 after 18 to 24 hrs by two-fold serial dilution method; in short: as §2
[13] = tested on: Staphylococcus epidermidis; test: Antibacterial activity against methicillin-resistant Staphylococcus epidermidis 14-39 after 18 to 24 hrs by two-fold serial dilution method; in short: as §2
[14] = tested on: Staphylococcus epidermidis; test: Antibacterial activity against methicillin-resistant Staphylococcus epidermidis 14-22 after 18 to 24 hrs by two-fold serial dilution method; in short: as §2
Enterococcus faecalis [15] = test: Antibacterial activity against Enterococcus faecalis 14-1 after 18 to 24 hrs by two-fold serial dilution method; in short: as §1
Klebsiella pneumoniae [16] = test: Antibacterial activity against extended-spectrum beta-lactamase producing Klebsiella pneumoniae 14-17 after 18 to 24 hrs by two-fold serial dilution method; in short: as §1
Enterococcus faecium [17] = test: Antibacterial activity against Enterococcus faecium 14-5 after 18 to 24 hrs by two-fold serial dilution method; in short: as §1
Staphylococcus aureus [18] = test: Antibacterial activity against methicillin-sensitive Staphylococcus aureus 14-3 after 18 to 24 hrs by two-fold serial dilution method; in short: as §1
Enterococcus faecalis [19] = test: Antibacterial activity against Enterococcus faecalis 14-2 after 18 to 24 hrs by two-fold serial dilution method; in short: as §1
Staphylococcus aureus [20] = test: Antibacterial activity against Staphylococcus aureus CMCC 26003 after 18 to 24 hrs by two-fold serial dilution method; in short: as §1
Pseudomonas aeruginosa [21] = test: Antibacterial activity against Pseudomonas aeruginosa 14-14 after 18 to 24 hrs by two-fold serial dilution method; in short: as §1
Klebsiella pneumoniae [22] = test: Antibacterial activity against Klebsiella pneumoniae 14-2 after 18 to 24 hrs by two-fold serial dilution method; in short: as §1
Escherichia coli [23] = test: Antibacterial activity against extended-spectrum beta-lactamase producing Escherichia coli 14-1 after 18 to 24 hrs by two-fold serial dilution method; in short: as §1
Staphylococcus aureus [24] = test: Antibacterial activity against methicillin-resistant Staphylococcus aureus 14-5 after 18 to 24 hrs by two-fold serial dilution method; in short: as §2
Escherichia coli [25] = test: Antibacterial activity against Escherichia coli 14-1 after 18 to 24 hrs by two-fold serial dilution method; in short: as §1
Escherichia coli [26] = test: Antibacterial activity against Escherichia coli 14-2 after 18 to 24 hrs by two-fold serial dilution method; in short: as §1
Enterococcus faecium [27] = test: Antibacterial activity against Enterococcus faecium 14-6 after 18 to 24 hrs by two-fold serial dilution method; in short: as §1
[28] = tested on: Staphylococcus epidermidis; test: Antibacterial activity against methicillin-resistant Staphylococcus epidermidis 14-37 after 18 to 24 hrs by two-fold serial dilution method; in short: as §2
Staphylococcus aureus [29] = test: Antibacterial activity against methicillin-sensitive Staphylococcus aureus 14-1 after 18 to 24 hrs by two-fold serial dilution method; in short: as §1
Streptococcus pneumoniae = test: Antibacterial activity against methicillin-resistant Streptococcus pneumoniae ATCC 19615 after 18 to 24 hrs by two-fold serial dilution method; in short: as §2
Klebsiella pneumoniae [30] = test: Antibacterial activity against extended-spectrum beta-lactamase producing Klebsiella pneumoniae 14-19 after 18 to 24 hrs by two-fold serial dilution method; in short: as §1
Pseudomonas aeruginosa [31] = test: Antibacterial activity against Pseudomonas aeruginosa ATCC 27853 after 18 to 24 hrs by two-fold serial dilution method; in short: as §1
Klebsiella pneumoniae [32] = test: Antibacterial activity against Klebsiella pneumoniae 14-3 after 18 to 24 hrs by two-fold serial dilution method; in short: as §1
Escherichia coli [33] = test: Antibacterial activity against extended-spectrum beta-lactamase producing Escherichia coli 14-2 after 18 to 24 hrs by two-fold serial dilution method; in short: as §1

| Compound | MIC (Pseudomonas aeruginosa [1]) | MIC (Klebsiella pneumoniae [2]) | MIC (Pseudomonas aeruginosa [3]) | MIC (Staphylococcus aureus [4]) | MIC (Klebsiella pneumoniae [5]) | MIC (Staphylococcus aureus [6]) | MIC (Klebsiella pneumoniae [7]) | MIC (Enterococcus faecium [8]) | MIC (Escherichia coli [9]) | MIC (Pseudomonas aeruginosa [10]) | MIC [11] | MIC [12] | MIC [13] | MIC [14] | MIC (Enterococcus faecalis [15]) | MIC (Klebsiella pneumoniae [16]) | MIC (Enterococcus faecium [17]) | MIC (Staphylococcus aureus [18]) | MIC (Enterococcus faecalis [19]) | MIC (Staphylococcus aureus [20]) | also measured |
| --- | --- | --- | --- | --- | --- | --- | --- | --- | --- | --- | --- | --- | --- | --- | --- | --- | --- | --- | --- | --- | --- |
| CCO/N=C1/CN(c2c(F)cc3c(=O)c(C(=O)O)cn([C@@H]4C[C@@H]4F)c3c2OC)CC1CNC1CC1 (stereo partly drawn) | 32 µg/mL (≈ 65.2 µM) | > 32 µg/mL | 32 µg/mL (≈ 65.2 µM) | 8 µg/mL (≈ 16.3 µM) | 32 µg/mL (≈ 65.2 µM) | 0.06 µg/mL (≈ 0.122 µM) | > 32 µg/mL | 8 µg/mL (≈ 16.3 µM) | 2 µg/mL (≈ 4.08 µM) | 32 µg/mL (≈ 65.2 µM) | 16 µg/mL (≈ 32.6 µM) | 8 µg/mL (≈ 16.3 µM) | 4 µg/mL (≈ 8.15 µM) | 8 µg/mL (≈ 16.3 µM) | 32 µg/mL (≈ 65.2 µM) | 32 µg/mL (≈ 65.2 µM) | 4 µg/mL (≈ 8.15 µM) | 0.03 µg/mL (≈ 0.0612 µM) | 2 µg/mL (≈ 4.08 µM) | 0.06 µg/mL (≈ 0.122 µM) | MIC (Pseudomonas aeruginosa [21]): 32 µg/mL (≈ 65.2 µM); MIC (Klebsiella pneumoniae [22]): > 32 µg/mL; MIC (Escherichia coli [23]): 4 µg/mL (≈ 8.15 µM); MIC (Staphylococcus aureus [24]): 16 µg/mL (≈ 32.6 µM); MIC (Escherichia coli [25]): > 32 µg/mL; MIC (Escherichia coli [26]): > 32 µg/mL; MIC (Enterococcus faecium [27]): 16 µg/mL (≈ 32.6 µM); MIC [28]: 8 µg/mL (≈ 16.3 µM); MIC (Staphylococcus aureus [29]): 8 µg/mL (≈ 16.3 µM); MIC (Streptococcus pneumoniae): 0.25 µg/mL (≈ 0.51 µM); MIC (Klebsiella pneumoniae [30]): > 32 µg/mL; MIC (Pseudomonas aeruginosa [31]): 16 µg/mL (≈ 32.6 µM); MIC (Klebsiella pneumoniae [32]): > 32 µg/mL; MIC (Escherichia coli [33]): > 32 µg/mL |
| CCO/N=C1/CN(c2nc3c(cc2F)c(=O)c(C(=O)O)cn3C2CC2)CC1CNC1CC1 (stereo not drawn) | 32 µg/mL (≈ 72.2 µM) | 128 µg/mL (≈ 289 µM) | 8 µg/mL (≈ 18 µM) | 128 µg/mL (≈ 289 µM) | 8 µg/mL (≈ 18 µM) | 8 µg/mL (≈ 18 µM) | 32 µg/mL (≈ 72.2 µM) | 32 µg/mL (≈ 72.2 µM) | 2 µg/mL (≈ 4.51 µM) | 16 µg/mL (≈ 36.1 µM) | 128 µg/mL (≈ 289 µM) | 16 µg/mL (≈ 36.1 µM) | 16 µg/mL (≈ 36.1 µM) | 16 µg/mL (≈ 36.1 µM) | 64 µg/mL (≈ 144 µM) | 8 µg/mL (≈ 18 µM) | 16 µg/mL (≈ 36.1 µM) | 8 µg/mL (≈ 18 µM) | 0.125 µg/mL (≈ 0.282 µM) | < 0.008 µg/mL | MIC (Pseudomonas aeruginosa [21]): 32 µg/mL (≈ 72.2 µM); MIC (Klebsiella pneumoniae [22]): 32 µg/mL (≈ 72.2 µM); MIC (Escherichia coli [23]): 8 µg/mL (≈ 18 µM); MIC (Staphylococcus aureus [24]): 8 µg/mL (≈ 18 µM); MIC (Escherichia coli [25]): 128 µg/mL (≈ 289 µM); MIC (Escherichia coli [26]): 128 µg/mL (≈ 289 µM); MIC (Enterococcus faecium [27]): 8 µg/mL (≈ 18 µM); MIC [28]: 32 µg/mL (≈ 72.2 µM); MIC (Staphylococcus aureus [29]): 8 µg/mL (≈ 18 µM); MIC (Streptococcus pneumoniae): 2 µg/mL (≈ 4.51 µM); MIC (Klebsiella pneumoniae [30]): 8 µg/mL (≈ 18 µM); MIC (Pseudomonas aeruginosa [31]): 8 µg/mL (≈ 18 µM); MIC (Klebsiella pneumoniae [32]): 128 µg/mL (≈ 289 µM); MIC (Escherichia coli [33]): 128 µg/mL (≈ 289 µM) |
